What was measured:
[1] = target: T1, 5-hydroxytryptamine receptor 4 (Homo sapiens, UniProt Q13639); experiment: Binding affinity for 5-HT4 receptor using [3H]GR-113808
[2] = target: T1, 5-hydroxytryptamine receptor 4; experiment: Percent cAMP production in C6 glial cells expressing human 5-hydroxytryptamine 4 receptor; format: functional, cell-based
Procedure, shortened: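 Confluent C6 cells stably expressing human 5-HT4(e) receptor were serum-starved 4 h, then preincubated 15 min with 5 mM theophylline and 10 μM pargyline. Compounds (seven concentrations, 10^-10 to 10^-5) and/or 5-HT (1 μM) were added for 15 min at 37 °C. Stopped with 20% perchloric acid, neutralized, and cAMP measured by radioimmunoassay.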

T1 sequence (Q13639 whole entry): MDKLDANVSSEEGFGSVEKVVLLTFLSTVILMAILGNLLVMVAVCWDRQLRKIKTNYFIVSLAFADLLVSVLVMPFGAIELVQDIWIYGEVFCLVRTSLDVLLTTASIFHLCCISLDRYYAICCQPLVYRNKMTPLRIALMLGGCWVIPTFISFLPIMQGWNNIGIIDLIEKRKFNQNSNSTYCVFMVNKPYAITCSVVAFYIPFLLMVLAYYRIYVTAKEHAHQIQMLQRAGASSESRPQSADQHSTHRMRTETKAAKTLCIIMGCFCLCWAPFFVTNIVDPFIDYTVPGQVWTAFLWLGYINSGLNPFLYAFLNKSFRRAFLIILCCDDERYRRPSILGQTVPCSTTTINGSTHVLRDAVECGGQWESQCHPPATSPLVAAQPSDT

| Ki [1] | cAMP [2] | Structure (SMILES) |
| --- | --- | --- |
| 16 nM | 20% | COc1cc(N)c(Cl)cc1C(=O)OCCN1CCC(NC(=O)CCCCCCCCCCC(=O)NC2CCN(CCOC(=O)c3cc(Cl)c(N)cc3O)CC2)CC1 |
| 5 nM | 5% | COc1cc(N)c(Cl)cc1C(=O)OCCN1CCC(C(=O)NCCCCCNC(=O)C2CCN(CCOC(=O)c3cc(Cl)c(N)cc3OC)CC2)CC1 |
| 37 nM | 3% | COc1cc(N)c(Cl)cc1C(=O)OCCN1CCC(C(=O)NCCNC(=O)C2CCN(CCOC(=O)c3cc(Cl)c(N)cc3OC)CC2)CC1 |
| 9 nM | 26% | COc1cc(N)c(Cl)cc1C(=O)OCCN1CCC(NC(=O)CCCCCC(=O)NC2CCN(CCOC(=O)c3cc(Cl)c(N)cc3OC)CC2)CC1 |
| 21 nM | 47% | COc1cc(N)c(Cl)cc1C(=O)OCCN1CCC(NC(=O)CCC(=O)NC2CCN(CCOC(=O)c3cc(Cl)c(N)cc3OC)CC2)CC1 |
| 31 nM | 42% | COc1cc(N)c(Cl)cc1C(=O)OCCN1CCC(NC(=O)CCCNC(=O)C2CCN(CCOC(=O)c3cc(Cl)c(N)cc3OC)CC2)CC1 |
| 3 nM | 3% | COc1cc(N)c(Cl)cc1C(=O)OCCN1CCC(C(=O)NCCOCCOCCNC(=O)C2CCN(CCOC(=O)c3cc(Cl)c(N)cc3OC)CC2)CC1 |
| 8 nM | 8% | COc1cc(N)c(Cl)cc1C(=O)OCCN1CCC(C(=O)NCCCCCCCCCCNC(=O)C2CCN(CCOC(=O)c3cc(Cl)c(N)cc3OC)CC2)CC1 |
| 5 nM | 16% | COc1cc(N)c(Cl)cc1C(=O)OCCN1CCC(C(=O)NCc2cccc(CNC(=O)C3CCN(CCOC(=O)c4cc(Cl)c(N)cc4OC)CC3)c2)CC1 |
| 24 nM | 10% | COc1cc(N)c(Cl)cc1C(=O)OCCN1CCC(NC(=O)CCNC(=O)C2CCN(CCOC(=O)c3cc(Cl)c(N)cc3OC)CC2)CC1 |
| 47 nM | 23% | COc1cc(N)c(Cl)cc1C(=O)OCCN1CCC(NC(=O)CCc2ccc3c(c2)oc2cc(CCC(=O)NC4CCN(CCOC(=O)c5cc(Cl)c(N)cc5OC)CC4)ccc23)CC1 |
| 13 nM | 13% | COc1cc(N)c(Cl)cc1C(=O)OCCN1CCC(C(=O)NCCCNC(=O)C2CCN(CCOC(=O)c3cc(Cl)c(N)cc3OC)CC2)CC1 |
| 14 nM | 35% | COc1cc(N)c(Cl)cc1C(=O)OCCN1CCC(NC(=O)CCCCCCCCCCC(=O)NC2CCN(Cc3ccccc3)CC2)CC1 |
| 5 nM | 32% | COc1cc(N)c(Cl)cc1C(=O)OCCN1CCC(NC(=O)CCCC(=O)NC2CCN(CCOC(=O)c3cc(Cl)c(N)cc3OC)CC2)CC1 |
|  | 24% | COc1cc(N)c(Cl)cc1C(=O)OCCN1CCC(CCNC(=O)CCCC(=O)NCCC2CCN(CCOC(=O)c3cc(Cl)c(N)cc3OC)CC2)CC1 |
| 11 nM | 31% | COc1cc(N)c(Cl)cc1C(=O)OCCN1CCC(CCNC(=O)CCCCCC(=O)NCCC2CCN(CCOC(=O)c3cc(Cl)c(N)cc3OC)CC2)CC1 |

| Ki [1] | cAMP [2] | Structure (SMILES) |
| --- | --- | --- |
| 26 nM | 20% | COc1cc(N)c(Cl)cc1C(=O)OCCN1CCC(CNC(=O)CCCCCC(=O)NCC2CCN(CCOC(=O)c3cc(Cl)c(N)cc3OC)CC2)CC1 |
| 9 nM | 6% | COc1cc(N)c(Cl)cc1C(=O)OCCN1CCC(CCNC(=O)CCCCCCCCCCC(=O)NCCC2CCN(CCOC(=O)c3cc(Cl)c(N)cc3OC)CC2)CC1 |
| 113 nM | 12% | COc1cc(N)c(Cl)cc1C(=O)OCCN1CCC(NC(=O)CCCCCCCCCCNc2nc(NCCCCCCCCCCC(=O)NC3CCN(CCOC(=O)c4cc(Cl)c(N)cc4OC)CC3)nc(NCc3ccccc3)n2)CC1 |
| 488 nM |  | COc1cc(N)c(Cl)cc1C(=O)OCCN1CCN(C(=O)CCCCCC(=O)N2CCN(CCOC(=O)c3cc(Cl)c(N)cc3OC)CC2)CC1 |
| 22 nM | 21% | COc1cc(N)c(Cl)cc1C(=O)OCCN1CCC(CNC(=O)CCCCCCCCCCC(=O)NCC2CCN(CCOC(=O)c3cc(Cl)c(N)cc3OC)CC2)CC1 |
| 19 nM | 0% | COc1cc(N)c(Cl)cc1C(=O)OCCN1CCC(C(=O)NCCOCCNC(=O)C2CCN(CCOC(=O)c3cc(Cl)c(N)cc3OC)CC2)CC1 |
| 6 nM | 0% | COc1cc(N)c(Cl)cc1C(=O)OCCN1CCC(C(=O)NCCCOCCOCCOCNC(=O)C2CCN(CCOC(=O)c3cc(Cl)c(N)cc3OC)CC2)CC1 |
| 20 nM | 5% | COc1cc(N)c(Cl)cc1C(=O)OCCN1CCC(NC(=O)CCCCCCCCCCNC(=O)C2CCN(CCOC(=O)c3cc(Cl)c(N)cc3OC)CC2)CC1 |
| 13 nM | 50% | COc1cc(N)c(Cl)cc1C(=O)OCCN1CCC(NC(=O)CCCCCCCCCCN)CC1 |
| 200 nM |  | COc1cc(N)c(Cl)cc1C(=O)OCCN1CCN(C(=O)CCCCCCCCCCC(=O)N2CCN(CCOC(=O)c3cc(Cl)c(N)cc3OC)CC2)CC1 |
| 50 nM | 10% | COc1cc(N)c(Cl)cc1C(=O)OCCN1CCC(NC(=O)CCCCCCCCCCN(CCCCCCCCCCC(=O)NC2CCN(CCOC(=O)c3cc(Cl)c(N)cc3OC)CC2)CC(=O)NCC2CCNCC2)CC1 |
| 7 nM | 46% | COc1cc(N)c(Cl)cc1C(=O)OCCN1CCC(NC(=O)CCCCCNC(=O)C2CCN(CCOC(=O)c3cc(Cl)c(N)cc3OC)CC2)CC1 |
| 5 nM | 15% | COc1cc(N)c(Cl)cc1C(=O)OCCN1CCC(CCNC(=O)CCC(=O)NCCC2CCN(CCOC(=O)c3cc(Cl)c(N)cc3OC)CC2)CC1 |
|  | 45% | COc1cc(N)c(Cl)cc1C(=O)OCCN1CCCCC1 |
| 7 nM | 16% | COc1cc(N)c(Cl)cc1C(=O)OCCN1CCC(CNC(=O)CCC(=O)NCC2CCN(CCOC(=O)c3cc(Cl)c(N)cc3OC)CC2)CC1 |
| 13 nM | 20% | COc1cc(N)c(Cl)cc1C(=O)OCCN1CCC(CNC(=O)CCCC(=O)NCC2CCN(CCOC(=O)c3cc(Cl)c(N)cc3OC)CC2)CC1 |
